# Test results published in paper PMC10644204 (Pharmacology Research & Perspectives, 2023).
# Where “and” joins values, the source holds several entries; their conditions need not be identical. Equal values may be shown once. Entries after “also recorded” stand apart in the source; their conditions may differ. Read-outs that look alike come from different tables or passages of the source.
# Assays:
# Format in all cases: in vivo, human
# [1] = Plasma pharmacokinetics, part 1 sentinel cohort
# Summary of the method: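 Part 1: healthy participants (n = 8) randomised 3:1 to test compound 500 mg or placebo orally once daily for 7 days, given with a moderate-fat meal (~600 cal, 30% fat) 30 min before dosing. Plasma sampled within 40 min predose on Days 1, 5, 6 and 7, and on Day 7 at 0.5–48 h postdose. Validated UHPLC-MS/MS, range 3.00–1000 ng mL−1.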
# [2] = Plasma pharmacokinetics, part 2 main QTc study; details: for Cτ, geometric mean (%CVb): moderate-fat meal, Day 7, n = 40
# Summary of the method: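 Moderate-fat meal 30 min before each dose. Plasma sampled predose on Days 1, 5, 6 and 7, and on Day 7 at 0.5–24 h postdose. Test compound assayed by validated UHPLC-MS/MS (3.00–1000 ng mL−1).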
# healthy participants [3] = tested on: healthy participants
# healthy participants [4] = test: Concentration-QTc analysis
# Summary of the method: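 Part 2: 12-lead ECGs extracted from continuous Holter recordings at baseline (Day −1; −45, −30, −15 min predose Day 1) and on Day 7 predose and 0.5–24 h postdose. ECGs taken before PK blood draws. QTcF by Fridericia. Mixed-effects model of ΔQTcF on plasma test compound concentration, with centred baseline QTcF, treatment and time fixed, and per-participant random slope and intercept.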
# healthy participants [5] = test: Safety assessments
# Summary of the method: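 Part 2 healthy participants confined from Day −2 of period 1 to Day 9 of period 4. […] AEs monitored throughout, recording duration, severity, causality and outcome, alongside safety ECGs, laboratory tests, physical examination and vital signs.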
# [6] = GSK'254 500 mg QD, 24 h post-dose
# [7] = part 2, GSK'254 100 mg (N = 40)
smiles,measurement,setting,value
C=C(C)[C@@H]1CC[C@]2(NCCN3CCS(=O)(=O)CC3)CC[C@]3(C)[C@H](CC[C@@H]4[C@@]5(C)CC=C(C6=CC[C@@](CF)(C(=O)O)CC6)C(C)(C)[C@@H]5CC[C@]43C)[C@@H]12 [GSK'254],AUC,"[1]; human, plasma, oral, 500 mg",68800 ng·h/mL
same,Cmax,"[1]; human, plasma, oral, 500 mg",4440 ng/mL
same,"Cτ, geometric mean (%CVb)","[1]; part 1, GSK'254 500 mg QD 7 days, moderate-fat meal, Day 7, n = 6",2080 ng mL^−1 and 2080 (32.4) ng mL^−1
same,AUC,"[2]; human, plasma, oral, 100 mg",13800 ng·h/mL
same,AUC,"[2]; human, plasma, oral, 500 mg",67500 ng·h/mL
same,Cmax,"[2]; human, plasma, oral, 500 mg",4260 ng/mL
same,"Cτ, geometric mean (%CVb)","[2]; part 2, GSK'254 100 mg QD 7 days",460 ng mL^−1 and 460 (40.3) ng mL^−1
same,"Cτ, geometric mean (%CVb)","[2]; part 2, GSK'254 500 mg QD 7 days",2140 ng mL^−1 and 2140 (46.6) ng mL^−1
same,Geometric mean steady-state exposure values with GSK'254 500 mg relative to GSK'254 100 mg,"[2]; part 2, QD 7 days",~ 5 fold
same,"Clinically relevant effects on cardiac parameters (QTc prolongation, HR, cardiac conduction)",healthy participants [3]; GSK'254 100 mg QD,"No clinically relevant effects on cardiac parameters; also recorded: No clinically relevant effects on QTc prolongation, HR, or cardiac conduction"
same,Observations of ΔQTcF >30 ms,healthy participants [3]; GSK'254 100 mg QD,no participants
same,Outliers in HR changes (HR >100 bpm with a >25% increase in ΔHR),healthy participants [3]; GSK'254 100 mg QD,one participant at one time point
same,Reports of QTcF >450 to ≤480 ms,healthy participants [3]; GSK'254 100 mg QD,one participant (one time point)
same,"LS mean ΔΔHR, lowest across time points","healthy participants [3]; GSK'254 100 mg QD, 0.5 h post-dose, Day 7",−0.2 (−2.17–1.67) bpm
same,"LS mean ΔΔHR, highest across time points","healthy participants [3]; GSK'254 100 mg QD, 24 h post-dose, Day 7",2.6 (0.70–4.53) bpm
same,"ΔΔQTcF, LS mean (90% CI)","healthy participants [3]; GSK'254 100 mg QD, Day 7, 0.5 h","1.0 (−1.60, 3.59) ms"
same,"ΔΔQTcF, LS mean (90% CI)","healthy participants [3]; GSK'254 100 mg QD, Day 7, 1 h","0.6 (−2.06, 3.33) ms"
same,"ΔΔQTcF, LS mean (90% CI)","healthy participants [3]; GSK'254 100 mg QD, Day 7, 2 h","1.7 (−1.27, 4.73) ms"
same,"ΔΔQTcF, LS mean (90% CI)","healthy participants [3]; GSK'254 100 mg QD, Day 7, 3 h","1.5 (−1.45, 4.51) ms"
same,"ΔΔQTcF, LS mean (90% CI)","healthy participants [3]; GSK'254 100 mg QD, Day 7, 4 h","1.0 (−1.59, 3.54) ms"
same,"ΔΔQTcF, LS mean (90% CI)","healthy participants [3]; GSK'254 100 mg QD, Day 7, 4.5 h","1.0 (−1.73, 3.82) ms"
same,"ΔΔQTcF, LS mean (90% CI)","healthy participants [3]; GSK'254 100 mg QD, Day 7, 5 h","0.2 (−2.44, 2.80) ms"
same,"ΔΔQTcF, LS mean (90% CI)","healthy participants [3]; GSK'254 100 mg QD, Day 7, 6 h","1.7 (−1.58, 4.97) ms"
same,"ΔΔQTcF, LS mean (90% CI)","healthy participants [3]; GSK'254 100 mg QD, Day 7, 8 h","−0.8 (−3.54, 1.90) ms"
same,"ΔΔQTcF, LS mean (90% CI)","healthy participants [3]; GSK'254 100 mg QD, Day 7, 10 h","0.2 (−2.30, 2.65) ms"
same,"ΔΔQTcF, LS mean (90% CI)","healthy participants [3]; GSK'254 100 mg QD, Day 7, 12 h","0.5 (−2.43, 3.35) ms"
same,"ΔΔQTcF, LS mean (90% CI)","healthy participants [3]; GSK'254 100 mg QD, Day 7, 24 h","0.1 (−2.66, 2.76) ms"
same,"ΔΔQTcF, LS mean (90% CI)","healthy participants [3]; GSK'254 100 mg QD, Day 7, […]","1.4 (−1.30, 4.13) ms"
same,"ΔΔQTcF, LS mean (90% CI)","healthy participants [3]; GSK'254 100 mg QD, Day 7, pre-dose","1.4 (−0.88, 3.77) ms"
same,Maximum LS mean ΔΔQTcF,"healthy participants [3]; GSK'254 100 mg QD, at 2 and 6 h post-dose on Day 7",1.7 ms
same,Upper bound of the 90% CI of LS mean ΔΔQTcF,"healthy participants [3]; GSK'254 100 mg QD, through 24 h post-dose on Day 7",< 10 ms
same,Observations of ΔQTcF >30 ms,healthy participants [3]; GSK'254 500 mg QD,two participants (three time points)
same,Outliers in HR changes (HR >100 bpm with a >25% increase in ΔHR),healthy participants [3]; GSK'254 500 mg QD,one participant at one time point
same,Reports of QTcF >450 to ≤480 ms,healthy participants [3]; GSK'254 500 mg QD,one participant (one time point)
same,Largest LS mean ΔΔHR,"healthy participants [3]; GSK'254 500 mg QD, 10 h post-dose on Day 7",5.1 bpm
same,"LS mean placebo-corrected change from baseline in PR, lowest across post-dose time points",healthy participants [3]; [6],−1.8 (−4.00–0.36) ms
same,"LS mean placebo-corrected change from baseline in QRS, maximum value",healthy participants [3]; [6],1.4 ms
same,"ΔΔQTcF, LS mean (90% CI)","healthy participants [3]; GSK'254 500 mg QD, Day 7, 0.5 h","7.2 (4.59, 9.83) ms"
same,"ΔΔQTcF, LS mean (90% CI)","healthy participants [3]; GSK'254 500 mg QD, Day 7, 1 h","4.1 (1.34, 6.79) ms"
same,"ΔΔQTcF, LS mean (90% CI)","healthy participants [3]; GSK'254 500 mg QD, Day 7, 2 h","6.5 (3.46, 9.55) ms"
same,"ΔΔQTcF, LS mean (90% CI)","healthy participants [3]; GSK'254 500 mg QD, Day 7, 3 h","8.1 (5.06, 11.09) ms"
same,"ΔΔQTcF, LS mean (90% CI)","healthy participants [3]; GSK'254 500 mg QD, Day 7, 4 h","8.6 (6.03, 11.22) ms"
same,"ΔΔQTcF, LS mean (90% CI)","healthy participants [3]; GSK'254 500 mg QD, Day 7, 4.5 h","10.6 (7.75, 13.38) ms"
same,"ΔΔQTcF, LS mean (90% CI)","healthy participants [3]; GSK'254 500 mg QD, Day 7, 5 h","9.6 (6.92, 12.24) ms"
same,"ΔΔQTcF, LS mean (90% CI)","healthy participants [3]; GSK'254 500 mg QD, Day 7, 6 h","8.6 (5.27, 11.89) ms"
same,"ΔΔQTcF, LS mean (90% CI)","healthy participants [3]; GSK'254 500 mg QD, Day 7, 8 h","8.1 (5.34, 10.85) ms"
same,"ΔΔQTcF, LS mean (90% CI)","healthy participants [3]; GSK'254 500 mg QD, Day 7, 10 h","8.6 (6.14, 11.15) ms"
same,"ΔΔQTcF, LS mean (90% CI)","healthy participants [3]; GSK'254 500 mg QD, Day 7, 12 h","6.0 (3.07, 8.89) ms"
same,"ΔΔQTcF, LS mean (90% CI)","healthy participants [3]; GSK'254 500 mg QD, Day 7, 24 h","7.7 (4.94, 10.45) ms"
same,"ΔΔQTcF, LS mean (90% CI)","healthy participants [3]; GSK'254 500 mg QD, Day 7, […]","9.2 (6.44, 11.93) ms"
same,"ΔΔQTcF, LS mean (90% CI)","healthy participants [3]; GSK'254 500 mg QD, Day 7, pre-dose","7.1 (4.74, 9.46) ms"
same,"LS mean placebo-corrected change from baseline in PR, highest across post-dose time points","healthy participants [3]; GSK'254 500 mg QD, […] post-dose",3.2 (0.86–5.57) ms
same,Maximum LS mean ΔΔQTcF,"healthy participants [3]; GSK'254 500 mg QD, at 4.5 h post-dose on Day 7",10.6 ms and 10.6 (7.75–13.38) ms
same,Clinically relevant effects on heart rate or cardiac conduction (PR and QRS intervals),healthy participants [3]; both GSK'254 doses (100 and 500 mg QD),Neither GSK'254 dose had clinically relevant effects on heart rate or cardiac conduction; also recorded: neither GSK'254 dose had a clinically relevant effect on cardiac conduction (PR and QRS intervals) or HR
same,Treatment effect-specific intercept of the concentration-QTc model,healthy participants [4]; Day 7,0.61 ms
same,Model-predicted ΔΔQTcF at geometric mean GSK'254 Cmax,healthy participants [4]; GSK'254 100 mg,2.72 ms
same,Model-predicted ΔΔQTcF at geometric mean GSK'254 Cmax,healthy participants [4]; GSK'254 500 mg,11.49 ms
same,Estimated population slope of the concentration-QTc model,"healthy participants [4]; ΔΔQTcF vs GSK'254 plasma concentration, Day 7",0.0025 ms per ng mL^−1
same,Tolerability,"healthy participants [5]; both GSK'254 doses, short-term administration, all AEs mild in intensity",generally well tolerated
same,AE: Abdominal pain,healthy participants [5]; [7],0 n (%)
same,AE: Acne,healthy participants [5]; [7],2 (5) n (%)
same,AE: Diarrhea,healthy participants [5]; [7],0 n (%)
